Measured values from different studies.
Compare with care: the assays were run in different laboratories.
Target: Dual specificity tyrosine-phosphorylation-regulated kinase 3 (DYRK3, Homo sapiens, UniProt O43781)
One construct used (O43781 1-588): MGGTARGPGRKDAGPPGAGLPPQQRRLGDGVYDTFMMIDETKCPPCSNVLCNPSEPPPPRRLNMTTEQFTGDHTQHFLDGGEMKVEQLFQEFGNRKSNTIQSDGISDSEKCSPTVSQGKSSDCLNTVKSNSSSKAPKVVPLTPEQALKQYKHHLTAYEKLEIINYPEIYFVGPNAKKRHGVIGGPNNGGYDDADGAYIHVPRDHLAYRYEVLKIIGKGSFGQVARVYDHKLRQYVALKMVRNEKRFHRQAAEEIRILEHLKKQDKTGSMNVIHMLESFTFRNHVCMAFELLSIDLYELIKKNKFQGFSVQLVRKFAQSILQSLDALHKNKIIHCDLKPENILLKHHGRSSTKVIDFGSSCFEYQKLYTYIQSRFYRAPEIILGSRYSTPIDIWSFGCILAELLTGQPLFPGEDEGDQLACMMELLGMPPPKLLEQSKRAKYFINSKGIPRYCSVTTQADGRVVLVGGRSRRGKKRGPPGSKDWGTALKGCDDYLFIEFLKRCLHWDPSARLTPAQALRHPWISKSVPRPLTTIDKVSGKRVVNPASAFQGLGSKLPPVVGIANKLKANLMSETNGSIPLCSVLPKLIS

| SMILES | read-out | action | technique | tested at | endpoint | value |
| --- | --- | --- | --- | --- | --- | --- |
| Cc1cc(NC(=O)c2cccc3cc(-c4cccc5[nH]nc(N)c45)ccc23)ccc1F | enzyme activity | inhibitor |  | 0.1 µM | activity vs control | 105% |
| COc1cccc(CCNc2nc3cc(C(=O)O)ccc3c3cnccc23)c1 | enzyme activity | inhibitor | radiometric | 1 µM | remaining activity | 11% |
| Cn1cnc(Br)c1C1=CN(c2ncnc3[nH]cnc23)CCS1 | enzyme activity | inhibitor | radiometric | 50 nM | inhibition | 49.8% |
| O=C(O)c1ccc2c(c1)nc(NCCc1cccc(F)c1)c1ncncc12 | enzyme activity | inhibitor | radiometric | 1 µM | remaining activity | 17% |
| CC/C(=N\NC(=O)NCc1cccc(O)c1)c1ccc(O)c(C)c1O | enzyme activity | inhibitor |  | 0.1 µM | inhibition | 1.6% |
| COc1cc2ncnc(Nc3ccc(Oc4ccccc4)c(C)c3C)c2cc1OC | enzyme activity | inhibitor |  | 1 µM | inhibition | -3% |
| COc1cc(-c2cc(-c3ccc(N4CCNCC4)cc3)cnc2C)cc(OC)c1OC | enzyme activity | inhibitor |  | 1 µM | inhibition | 1% |
| O=C(O)c1ccc2c(c1)nc(NCCc1cccc(F)c1)c1ccncc12 | enzyme activity | inhibitor | radiometric | 1 µM | remaining activity | 7% |
| N#CCCc1ccc2c(c1)-c1[nH]c3ccc([N+](=O)[O-])cc3c1CC(=O)N2 | cell-free assay |  |  | 0.5 µM | remaining signal | 97.6% |
| Nc1nc(Nc2ccccc2)sc1C(=O)c1c(F)cccc1F | enzyme activity | inhibitor |  | 10 µM | remaining activity | 83% |
| O=C(O)c1ccc2c(c1)nc(Nc1ccc(F)c(Cl)c1)c1ncncc12 | enzyme activity | inhibitor | radiometric | 1 µM | remaining activity | 8% |
| COc1cc(Nc2cnc(C#N)c(O[C@H](C)CN(C)C)n2)ncc1-c1cnn(C)c1 | enzyme activity | inhibitor | radiometric | 1 µM | remaining activity | 98% |
| O=C1Nc2ccc(Cl)cc2C1=Cc1cc(Cl)c(O)c(Cl)c1 | cell-free assay |  |  | 0.5 µM | remaining signal | 91.8% |
